pKi: −log10 of the molar value.
Legend:
[1] = biological target: 5-hydroxytryptamine receptor 1D (Homo sapiens, UniProt P28221); assay: Binding affinity for human 5-hydroxytryptamine 1D receptor
[2] = biological target: 5-hydroxytryptamine receptor 2A (Homo sapiens, UniProt P28223); assay: Binding affinity for human 5-hydroxytryptamine 2A receptor
In short: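 Human cloned receptor expressed in HEK 293 cells; displacement of [³H]ketanserin in 50 mM Tris-HCl (pH 7.7 at 25 °C). Test compound over a concentration range, 30-45 min at 37 °C; filtration with ice-cold buffer wash, bound label by scintillation counting; pKi reported as mean (SEM, n) or individual values where n = 2.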

[3] = biological target: T1, 5-hydroxytryptamine receptor 1B (Homo sapiens, UniProt P28222); assay: Effect of compound on [35S]GTP-gamma-S, radioligand binding CHO cells expressing human 5-hydroxytryptamine 1B receptor; format: functional, cell-based
T1 sequence (P28222 whole entry): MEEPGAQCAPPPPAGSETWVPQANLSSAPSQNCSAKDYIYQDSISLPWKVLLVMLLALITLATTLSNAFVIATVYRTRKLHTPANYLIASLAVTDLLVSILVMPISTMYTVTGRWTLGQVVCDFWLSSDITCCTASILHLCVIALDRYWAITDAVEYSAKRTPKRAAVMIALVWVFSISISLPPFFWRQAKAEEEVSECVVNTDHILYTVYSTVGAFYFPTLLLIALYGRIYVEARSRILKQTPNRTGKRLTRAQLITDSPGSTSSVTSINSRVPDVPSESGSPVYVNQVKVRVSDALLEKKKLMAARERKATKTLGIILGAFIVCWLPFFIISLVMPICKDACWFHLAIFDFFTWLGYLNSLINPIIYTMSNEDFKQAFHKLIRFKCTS

[4] = biological target: T1, 5-hydroxytryptamine receptor 1B; assay: Binding affinity for human 5-hydroxytryptamine 1B receptor
[5] = biological target: T2, Serotonin 1 receptors; 5-HT1B & 5-HT1D (Homo sapiens) (UniProt P28222+P28221); conditions: Cavia porcellus; 1.0 mg/kg
[6] = biological target: T2, Serotonin 1 receptors; 5-HT1B & 5-HT1D (Homo sapiens); conditions: Cavia porcellus
[7] = biological target: T2, Serotonin 1 receptors; 5-HT1B & 5-HT1D (Homo sapiens); conditions: Cavia porcellus; remark: listed apart in the source
[8] = biological target: 5-hydroxytryptamine receptor 1A (Homo sapiens, UniProt P08908); assay: Compound was tested for binding affinity against human 5-hydroxytryptamine 1A receptor
Sequence of 5-hydroxytryptamine receptor 1A (P08908 whole entry): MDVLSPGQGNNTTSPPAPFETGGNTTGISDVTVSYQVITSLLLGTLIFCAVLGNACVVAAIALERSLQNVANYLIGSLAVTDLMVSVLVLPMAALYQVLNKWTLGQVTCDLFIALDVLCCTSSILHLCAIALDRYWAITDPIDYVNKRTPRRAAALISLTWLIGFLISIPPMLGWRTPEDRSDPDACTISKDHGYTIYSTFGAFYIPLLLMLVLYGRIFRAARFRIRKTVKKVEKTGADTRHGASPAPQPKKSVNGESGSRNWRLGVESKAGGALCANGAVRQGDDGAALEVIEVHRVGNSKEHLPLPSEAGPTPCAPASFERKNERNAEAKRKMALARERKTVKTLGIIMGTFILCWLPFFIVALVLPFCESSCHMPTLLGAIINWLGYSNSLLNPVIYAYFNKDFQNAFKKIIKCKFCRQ
In short: (§1)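 Competition binding giving pKi. Human cloned 5-HT1A in HEK 293 cells vs [3H]-8-OH-DPAT; human 5-HT1E and 5-HT1F in CHO cells vs [3H]-5-HT. Radioligand with a concentration range of test compound, 30–45 min at 37 °C. Rapid filtration, ice-cold buffer wash, scintillation counting. Mean ± SEM, or individual values where n = 2.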

Cavia porcellus [9] = species on record: Cavia porcellus; assay: Compound was tested for % of SK & F 99101H controls on induced Hypothermia at 8 hr postdose treatment.; format: functional
In short: (§2)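 Male Dunkin-Hartley guinea pigs, n = 6/group. Compound given 5.0 mg/kg po, then SK&F 99101H 30 mg/kg ip at 2, 4, 8 or 24 h postdose; 8 and 24 h data come from a second independent experiment. Rectal temperature measured by probe 4–5 cm deep. Mean maximum temperature drop, also expressed as % of SK&F 99101H controls.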

[10] = biological target: Serotonin 4 (5-HT4) receptor (Sus scrofa, UniProt Q6Q253); assay: Compound was tested for binding affinity against piglet hippocampus 5-hydroxytryptamine 4 receptor; format: tissue-based
In short: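 pKi from displacement of [125I]SB-207710 in piglet hippocampus. Radioligand and a range of test concentrations incubated 30–45 min at 37 °C, then rapidly filtered, washed with ice-cold buffer and counted by scintillation.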

[11] = biological target: Beta-1 adrenergic receptor (Homo sapiens, UniProt P08588); assay: Compound was tested for binding affinity against human cloned Beta-1 adrenergic receptor
In short: (§3)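 Radioligand competition run to literature procedures, giving pKi. Receptor preparation incubated with radioligand and a range of test concentrations for 30–45 min at 37 °C. Rapid filtration, ice-cold buffer wash, dried filters scintillation-counted. Mean ± SEM, or individual values where n = 2.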

[12] = biological target: T2, Serotonin 1 receptors; 5-HT1B & 5-HT1D (Homo sapiens); conditions: Cavia porcellus; 3.0 mg/kg
Cavia porcellus [13] = assay: Body temperature drop at 22 mg/kg po dosage in Guinea pig; format: functional
Cavia porcellus [14] = species on record: Cavia porcellus; assay: Effect on SK & F 99101H (-2.60(1.37) -induced Hypothermia at 24 hr postdose treatment in guinea pig(** p< 0.01 vs SK & F 99101H controls).; format: functional; in short: as §2
[15] = biological target: Muscarinic acetylcholine receptor M1 (Homo sapiens, UniProt P11229); assay: Compound was tested for binding affinity against human cloned Muscarinic acetylcholine receptor M1; in short: as §3
Histamine H2 receptor = Histamine H2 receptor (Cavia porcellus, UniProt P47747); assay: Compound was tested for binding affinity towards Histamine H2 receptor; in short: as §3
Sequence of Histamine H2 receptor (P47747 whole entry): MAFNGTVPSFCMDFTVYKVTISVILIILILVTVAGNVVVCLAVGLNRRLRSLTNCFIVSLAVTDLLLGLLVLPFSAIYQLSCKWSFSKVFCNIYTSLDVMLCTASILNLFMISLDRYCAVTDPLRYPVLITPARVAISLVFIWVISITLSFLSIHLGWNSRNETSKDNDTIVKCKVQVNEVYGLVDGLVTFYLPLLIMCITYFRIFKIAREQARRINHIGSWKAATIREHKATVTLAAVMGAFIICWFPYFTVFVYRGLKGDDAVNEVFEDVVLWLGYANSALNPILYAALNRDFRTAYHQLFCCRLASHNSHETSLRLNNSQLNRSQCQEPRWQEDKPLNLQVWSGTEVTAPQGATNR

Cavia porcellus [16] = assay: Body temperature drop at 10 mg/kg po dosage in Guinea pig.; format: functional
[17] = biological target: T2, Serotonin 1 receptors; 5-HT1B & 5-HT1D (Homo sapiens); conditions: Cavia porcellus; 10.0 mg/kg
Cavia porcellus [18] = species on record: Cavia porcellus; assay: Mean maximum temperature drop on SK & F 99101H (-2.23(0.13)) -induced Hypothermia at 8 hr postdose treatment(** p< 0.01 vs SK & F 99101H controls).; format: functional; in short: as §2
Cavia porcellus [19] = species on record: Cavia porcellus; assay: (§4) Compound was tested for % of SK & F 99101H controls on induced Hypothermia at 4 h postdose treatment.; format: functional; in short: as §2
[20] = biological target: Beta-2 adrenergic receptor (Homo sapiens, UniProt P07550); assay: Compound was tested for binding affinity against human cloned Beta-2 adrenergic receptor; in short: as §3
Cavia porcellus [21] = species on record: Cavia porcellus; assay: Compound was tested for % of SK & F 99101H controls on induced Hypothermia at 2 hr postdose.; format: functional; in short: as §2
Cavia porcellus [22] = species on record: Cavia porcellus; assay: Mean maximum temperature drop on SK & F 99101H (-1.22(0.27)) -induced Hypothermia at 8 hr postdose treatment(* p< 0.05 vs SK & F 99101H controls).; format: functional; in short: as §2
[23] = biological target: T2, Serotonin 1 receptors; 5-HT1B & 5-HT1D (Homo sapiens); conditions: Cavia porcellus; remark: listed apart in the source
[24] = biological target: 5-hydroxytryptamine receptor 1E (Homo sapiens, UniProt P28566); assay: Compound was tested for binding affinity against human 5-hydroxytryptamine 1E receptor; in short: as §1
Sequence of 5-hydroxytryptamine receptor 1E (P28566 whole entry): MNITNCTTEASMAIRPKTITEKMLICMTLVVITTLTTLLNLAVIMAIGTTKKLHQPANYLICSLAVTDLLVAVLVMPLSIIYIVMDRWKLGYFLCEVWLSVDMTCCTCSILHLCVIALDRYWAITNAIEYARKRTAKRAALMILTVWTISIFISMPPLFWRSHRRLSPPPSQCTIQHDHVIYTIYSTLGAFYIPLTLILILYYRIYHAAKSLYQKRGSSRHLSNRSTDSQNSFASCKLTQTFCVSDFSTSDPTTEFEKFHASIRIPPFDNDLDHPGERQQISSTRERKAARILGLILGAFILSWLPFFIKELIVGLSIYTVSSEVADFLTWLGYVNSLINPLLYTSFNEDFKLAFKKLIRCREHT

Histamine H1 receptor = Histamine H1 receptor (Cavia porcellus, UniProt P31389); assay: Compound was tested for binding affinity against Histamine H1 receptor.; in short: as §3
[25] = biological target: Alpha-2A adrenergic receptor (Homo sapiens, UniProt P08913); assay: Compound was tested for binding affinity against human cloned Alpha-2A adrenergic receptor; in short: as §3
Sequence of Alpha-2A adrenergic receptor (P08913 whole entry): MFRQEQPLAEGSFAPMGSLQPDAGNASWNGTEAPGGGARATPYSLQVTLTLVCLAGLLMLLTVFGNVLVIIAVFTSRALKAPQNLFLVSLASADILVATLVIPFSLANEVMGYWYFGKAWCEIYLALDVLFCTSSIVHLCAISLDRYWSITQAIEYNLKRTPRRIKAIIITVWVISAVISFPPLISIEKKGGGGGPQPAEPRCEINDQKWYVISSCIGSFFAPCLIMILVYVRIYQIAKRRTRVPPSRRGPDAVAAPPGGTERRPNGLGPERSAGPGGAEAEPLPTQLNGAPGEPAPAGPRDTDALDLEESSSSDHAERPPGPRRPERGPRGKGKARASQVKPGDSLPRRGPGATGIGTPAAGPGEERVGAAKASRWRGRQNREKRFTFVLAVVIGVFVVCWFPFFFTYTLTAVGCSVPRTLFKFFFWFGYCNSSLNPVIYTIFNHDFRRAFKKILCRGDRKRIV

[26] = biological target: T2, Serotonin 1 receptors; 5-HT1B & 5-HT1D (Homo sapiens); conditions: Cavia porcellus; remark: listed apart in the source
[27] = biological target: T2, Serotonin 1 receptors; 5-HT1B & 5-HT1D (Homo sapiens); conditions: Cavia porcellus; 0.3 mg/kg
[28] = biological target: Alpha-1B adrenergic receptor (Rattus norvegicus, UniProt P15823); assay: Compound was tested for binding affinity against Alpha-1B adrenergic receptor (rat liver, [3H] prazosin); in short: as §3
Sequence of Alpha-1B adrenergic receptor (P15823 whole entry): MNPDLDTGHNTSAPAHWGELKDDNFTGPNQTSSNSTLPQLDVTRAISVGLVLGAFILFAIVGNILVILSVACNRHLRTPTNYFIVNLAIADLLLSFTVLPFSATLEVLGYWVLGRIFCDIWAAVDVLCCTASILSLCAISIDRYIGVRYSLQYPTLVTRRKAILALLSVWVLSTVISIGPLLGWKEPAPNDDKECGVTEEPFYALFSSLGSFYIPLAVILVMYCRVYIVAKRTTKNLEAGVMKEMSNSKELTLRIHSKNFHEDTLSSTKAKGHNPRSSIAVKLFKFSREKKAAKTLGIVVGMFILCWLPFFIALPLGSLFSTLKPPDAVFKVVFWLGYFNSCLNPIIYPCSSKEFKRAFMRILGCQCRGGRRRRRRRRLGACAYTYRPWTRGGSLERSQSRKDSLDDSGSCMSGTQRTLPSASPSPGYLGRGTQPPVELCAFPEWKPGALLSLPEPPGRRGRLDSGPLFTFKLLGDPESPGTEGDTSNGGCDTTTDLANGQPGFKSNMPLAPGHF

Cavia porcellus [29] = assay: Body temperature drop at 2.2 mg/kg po dosage in Guinea pig.; format: functional
Cavia porcellus [30] = species on record: Cavia porcellus; assay: Compound was tested for % of SK & F 99101H controls on induced Hypothermia at 24 hr postdose treatment.; format: functional; in short: as §2
[31] = biological target: T2, Serotonin 1 receptors; 5-HT1B & 5-HT1D (Homo sapiens); conditions: Cavia porcellus; remark: listed apart in the source
Cavia porcellus [32] = assay: Body temperature drop at 4.6 mg/kg po dosage in Guinea pig.; format: functional
Cavia porcellus [33] = species on record: Cavia porcellus; assay: Mean maximum temperature drop on SK & F 99101H (-1.72(0.09)) -induced Hypothermia at 2 hr postdose treatment(**p< 0.01 vs SK & F 99101H controls).; format: functional; in short: as §2
Cavia porcellus [34] = species on record: Cavia porcellus; assay: as §4; format: functional; in short: as §2; remark: listed apart in the source
[35] = biological target: 5-hydroxytryptamine receptor 2C (Homo sapiens, UniProt P28335); assay: Compound was tested for binding affinity against human 5-hydroxytryptamine 2C receptor
Sequence of 5-hydroxytryptamine receptor 2C (P28335 whole entry): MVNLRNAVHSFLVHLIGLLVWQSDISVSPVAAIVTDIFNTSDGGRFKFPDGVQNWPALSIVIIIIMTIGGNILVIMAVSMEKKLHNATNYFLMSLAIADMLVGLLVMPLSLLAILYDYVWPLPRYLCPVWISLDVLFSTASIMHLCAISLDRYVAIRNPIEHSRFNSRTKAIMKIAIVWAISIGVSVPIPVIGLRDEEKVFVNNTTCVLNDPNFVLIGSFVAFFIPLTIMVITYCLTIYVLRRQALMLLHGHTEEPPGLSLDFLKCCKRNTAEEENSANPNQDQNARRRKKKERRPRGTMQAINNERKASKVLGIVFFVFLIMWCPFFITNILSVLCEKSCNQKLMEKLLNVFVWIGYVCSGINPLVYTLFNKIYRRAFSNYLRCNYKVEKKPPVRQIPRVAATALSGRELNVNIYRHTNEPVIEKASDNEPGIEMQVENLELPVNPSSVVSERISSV
In short: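 Competition binding against human cloned 5-HT2C receptor expressed in HEK 293 cells. [3H]mesulergine was the radioligand. Incubation in 50 mM Tris-HCl (pH 7.7 at 25 °C) with a range of test concentrations for 30–45 min at 37 °C. Samples were rapidly filtered, washed with ice-cold buffer, and counted by scintillation. pKi is given as mean (SEM, n) or as individual values where n = 2.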

[36] = biological target: 5-hydroxytryptamine receptor 1F (Homo sapiens, UniProt P30939); assay: Compound was tested for binding affinity against human 5-hydroxytryptamine 1F receptor; in short: as §1
Cavia porcellus [37] = species on record: Cavia porcellus; assay: Body temperature drop at SK & F 99101H positive control dose (* p< 0.01 vs vehicle/vehicle controls) in Guinea pig.; format: functional
Cavia porcellus [38] = species on record: Cavia porcellus; assay: Mean maximum temperature drop on SK & F 99101H (-1.73(0.17)) -induced Hypothermia at 4 hr postdose treatment(** p< 0.01 vs SK & F 99101H controls).; format: functional; in short: as §2
D(2) dopamine receptor = D(2) dopamine receptor (Homo sapiens, UniProt P14416); assay: Compound was tested for binding affinity against human cloned Dopamine receptor D2
In short: (§5)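 Human D2 or D3 receptors expressed in CHO cells, displacement of [3H]spiperone, giving pKi. Incubated 30–45 min at 37 °C with a range of test concentrations. Filtered, washed with ice-cold buffer, bound label counted by scintillation.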

[39] = biological target: Alpha-2B adrenergic receptor (Mus musculus, UniProt P30545); assay: Compound was tested for binding affinity against Alpha-2B adrenergic receptor (NG 108-15 cells) using [3H]RX-821002) as radioligand; format: cell-based; in short: as §3
Sequence of Alpha-2B adrenergic receptor (P30545 whole entry): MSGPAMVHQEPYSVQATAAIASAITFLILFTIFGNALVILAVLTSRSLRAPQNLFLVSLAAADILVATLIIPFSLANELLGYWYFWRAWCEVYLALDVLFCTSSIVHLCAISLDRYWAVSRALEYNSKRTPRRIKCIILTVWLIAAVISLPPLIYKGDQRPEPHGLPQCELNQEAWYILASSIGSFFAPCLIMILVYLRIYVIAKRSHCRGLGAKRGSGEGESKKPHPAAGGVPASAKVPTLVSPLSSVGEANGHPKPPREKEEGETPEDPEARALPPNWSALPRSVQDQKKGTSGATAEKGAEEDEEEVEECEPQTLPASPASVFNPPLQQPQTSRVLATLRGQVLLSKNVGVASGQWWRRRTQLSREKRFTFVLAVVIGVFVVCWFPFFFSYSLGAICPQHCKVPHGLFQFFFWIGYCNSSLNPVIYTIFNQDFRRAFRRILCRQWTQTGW

D(3) dopamine receptor = D(3) dopamine receptor (Homo sapiens, UniProt P35462); assay: Compound was tested for binding affinity against human cloned Dopamine receptor D3; in short: as §5
[40] = biological target: Muscarinic acetylcholine receptor M2 (Homo sapiens, UniProt P08172); assay: Compound was tested for binding affinity against human cloned Muscarinic acetylcholine receptor M2; in short: as §3
Sequence of Muscarinic acetylcholine receptor M2 (P08172 whole entry): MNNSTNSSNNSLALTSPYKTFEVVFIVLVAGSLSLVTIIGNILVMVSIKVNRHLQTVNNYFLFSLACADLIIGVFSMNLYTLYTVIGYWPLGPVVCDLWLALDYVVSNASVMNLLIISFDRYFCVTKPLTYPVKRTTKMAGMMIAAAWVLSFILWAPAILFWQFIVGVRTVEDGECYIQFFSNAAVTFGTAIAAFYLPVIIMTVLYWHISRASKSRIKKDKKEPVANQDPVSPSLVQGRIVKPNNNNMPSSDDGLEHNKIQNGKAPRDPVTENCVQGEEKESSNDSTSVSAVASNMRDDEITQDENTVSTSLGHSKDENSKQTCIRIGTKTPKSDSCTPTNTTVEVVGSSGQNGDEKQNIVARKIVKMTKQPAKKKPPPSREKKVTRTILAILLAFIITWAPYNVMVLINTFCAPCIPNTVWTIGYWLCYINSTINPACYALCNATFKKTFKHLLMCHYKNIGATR

[41] = biological target: Alpha-1A adrenergic receptor (Rattus norvegicus, UniProt P43140); assay: Compound was tested for binding affinity against Alpha-1A adrenergic receptor (rat submaxillary gland); in short: as §3
[42] = biological target: T2, Serotonin 1 receptors; 5-HT1B & 5-HT1D (Homo sapiens); conditions: Cavia porcellus; remark: listed apart in the source

Sequence of 5-hydroxytryptamine receptor 2A (P28223 whole entry): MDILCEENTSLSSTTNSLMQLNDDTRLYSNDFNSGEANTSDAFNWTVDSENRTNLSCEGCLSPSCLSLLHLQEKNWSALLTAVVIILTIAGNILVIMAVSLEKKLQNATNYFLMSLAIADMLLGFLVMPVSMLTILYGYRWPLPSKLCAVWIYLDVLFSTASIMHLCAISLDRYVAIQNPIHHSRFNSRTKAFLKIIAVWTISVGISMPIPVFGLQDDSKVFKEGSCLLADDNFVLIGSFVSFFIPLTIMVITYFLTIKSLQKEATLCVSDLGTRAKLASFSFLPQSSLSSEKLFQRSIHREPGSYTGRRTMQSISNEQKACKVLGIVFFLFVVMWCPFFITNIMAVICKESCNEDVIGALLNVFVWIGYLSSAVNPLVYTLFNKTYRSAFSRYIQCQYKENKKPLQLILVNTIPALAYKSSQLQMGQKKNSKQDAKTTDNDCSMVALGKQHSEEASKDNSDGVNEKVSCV
Sequence of 5-hydroxytryptamine receptor 1D (P28221 whole entry): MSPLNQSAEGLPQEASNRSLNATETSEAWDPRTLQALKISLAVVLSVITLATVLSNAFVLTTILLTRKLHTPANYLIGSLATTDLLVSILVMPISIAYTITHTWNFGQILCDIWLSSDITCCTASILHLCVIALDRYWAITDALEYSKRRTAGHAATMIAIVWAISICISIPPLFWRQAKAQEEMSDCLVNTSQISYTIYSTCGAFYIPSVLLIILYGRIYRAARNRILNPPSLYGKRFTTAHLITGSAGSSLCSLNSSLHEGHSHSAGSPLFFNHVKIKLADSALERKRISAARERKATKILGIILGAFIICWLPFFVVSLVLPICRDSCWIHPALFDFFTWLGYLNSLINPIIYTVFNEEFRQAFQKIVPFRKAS

## COc1ccc(NC(=O)c2ccc(-c3ccc(-c4noc(C)n4)cc3C)cc2)cc1NCCN(C)C
[1]
  pKi: 7.40
[2]
  pKi: 8.30
[3]
  [35S]GTPγS binding stimulation: 108%
[4]
  pKi: 8.60

## Cc1nc(-c2ccc(-c3ccc(C(=O)Nc4ccc5c(c4)C4(CCN(C)CC4)CO5)cc3)c(C)c2)no1
[1]
  pKi: 5.70
[2]
  pKi: 6.00
[3]
  [35S]GTPγS binding stimulation: -64%
[4]
  pKi: 7.50

## COc1cc2c(cc1OCCN(C)C)N(C(=O)c1ccc(-c3ccc(-c4noc(C)n4)cc3C)cc1)CC2
[1]
  pKi: 8.30
[2]
  pKi: 6.50
[4]
  pKi: 9.30

## Cc1nc(-c2ccc(-c3ccc(C(=O)N4CCc5cc6c(cc54)C4(CCN(C)CC4)CO6)cc3)c(C)c2)no1 [SB-224289]
[5]
  Control: 85%
[6]
  Body temperature drop: -0.12 °C
[7]
  Degrees Centigrade: -1 °C
[8]
  pKi: < 5.50
Cavia porcellus [9]
  Control: 48%
[10]
  pKi: < 6.00
[11]
  pKi: < 6.00
[12]
  Control: 52%
Cavia porcellus [13]
  Body temperature drop: -0.03 °C
Cavia porcellus [14]
  Body temp drop: -1.31 °C
[15]
  pKi: < 6.00
Histamine H2 receptor
  pKi: < 6.00
Cavia porcellus [16]
  Body temperature drop: -0.03 °C
[17]
  Control: 35%
Cavia porcellus [18]
  Body temp drop: -1.1 °C
Cavia porcellus [19]
  Control: 43%
[20]
  pKi: < 6.00
Cavia porcellus [21]
  Control: 22%
Cavia porcellus [22]
  Body temp drop: -0.53 °C
[23]
  Degrees Centigrade: -1.63 °C
[24]
  pKi: < 5.00
Histamine H1 receptor
  pKi: < 6.00
[25]
  pKi: < 6.00
[26]
  Body temperature drop: -1.92 °C
[27]
  Control: 93%
[28]
  pKi: < 6.00
Cavia porcellus [29]
  Body temperature drop: -0.23 °C
Cavia porcellus [30]
  Control: 50%
[31]
  Body temp drop: -0.67 °C
Cavia porcellus [32]
  Body temperature drop: -0.05 °C
Cavia porcellus [33]
  Body temp drop: -0.38 °C
Cavia porcellus [34]
  Control: 15%
[35]
  pKi: 6.20
[2]
  pKi: 5.80
[36]
  pKi: < 5.00
Cavia porcellus [37]
  Mean maximumtemp drop: -2 °C
Cavia porcellus [38]
  Body temp drop: -0.27 °C
D(2) dopamine receptor
  pKi: < 6.00
[3]
  Simulation: -62%
[39]
  pKi: < 6.00
D(3) dopamine receptor
  pKi: < 6.00
[40]
  pKi: < 6.00
[41]
  pKi: < 6.00
[42]
  Degrees Centigrade: -1.77 °C

## COc1ccc(NC(=O)c2ccc(-c3ccc(-c4noc(C)n4)cc3C)cc2)cc1CCCN(C)C
[1]
  pKi: 7.00
[2]
  pKi: 8.20
[3]
  [35S]GTPγS binding stimulation: -44%
[4]
  pKi: 8.50
